Measurements from different studies.
Lines come from different studies, so protocols differ.
gag-pol reverse transcriptase: Gag-Pol polyprotein, reverse transcriptase (gag-pol, Human immunodeficiency virus type 1 group M subtype B, UniProt P04585)
gag-pol protease: Gag-Pol polyprotein, protease (gag-pol, Human immunodeficiency virus type 1 group M subtype B, UniProt P04585)

CC1(C)CC(=O)c2cc3c(C#N)cn(Cc4ccccc4)c3nc2C1
IC50 (gag-pol reverse transcriptase; enzyme activity, inhibitor, FRET): > 10000 nM

C=CCCc1c(O)cccc1C(=O)N[C@@H](Cc1ccc(OCC=C)cc1)[C@H](O)CN(CC(C)C)S(=O)(=O)c1ccc(OC)cc1
Ki (gag-pol protease; enzyme activity, inhibitor): 5 nM

CCCc1c2c(nc3c1c(C#N)cn3C1CCCCC1)CCC2=O
IC50 (gag-pol reverse transcriptase; enzyme activity, inhibitor, FRET): > 100000 nM

C=CCCCOc1ccc(C[C@H](NC(=O)c2cccc(O)c2CCC=C)[C@H](O)CN(CC(C)C)S(=O)(=O)c2ccc(OC)cc2)cc1
Ki (gag-pol protease; enzyme activity, inhibitor): 45 nM

CC(C)C[C@H]1C(OC(C)(C)C)=CC(=O)N1[C@H]1CCN(C2=CC(=O)NC2Cc2ccccc2)C1 (stereo partly shown)
IC50 (gag-pol protease; enzyme activity, inhibitor, fluorescence): 516000 nM

COc1ccc(S(=O)(=O)N(CC(C)C)C[C@@H](O)[C@@H]2Cc3ccc(cc3)OCC=CCCc3c(O)cccc3C(=O)N2)cc1
Ki (gag-pol protease; enzyme activity, inhibitor): 0.2 nM

CC(C)[C@H](NC(=O)[C@H](CCCNC(=N)N)NC(=O)[C@H](CO)NC(=O)[C@@H](N)Cc1c[nH]c2ccccc12)C(=O)NCC(=O)N[C@@H](Cc1ccc(O)cc1)C(=O)N[C@@H](Cc1c[nH]c2ccccc12)C(N)=O
Kd (gag-pol protease; binding, SPR): 44600 nM

CC(C)(C)n1cc(C#N)c2cc(C=O)cnc21
IC50 (gag-pol reverse transcriptase; enzyme activity, inhibitor, FRET): > 10000 nM

Cc1cn([C@H]2C[C@H](N=[N+]=[N-])[C@@H](CO[P@](=O)(O)O[P@](=O)(O)OP(=O)(O)O)O2)c(=O)[nH]c1=O
IC50 (gag-pol reverse transcriptase; enzyme activity, inhibitor): 185 nM

CC(C)CN(C[C@@H](O)[C@H](Cc1ccccc1)NC(=O)O[C@H]1CCO[C@H]2OCC[C@H]21)S(=O)(=O)c1ccc(C(=O)O)cc1
Ki (gag-pol protease; enzyme activity, inhibitor): 0.0076 nM

Cc1ccc(-c2cnc3c(c2)c(C#N)cn3Cc2ccccc2)cc1
IC50 (gag-pol reverse transcriptase; enzyme activity, inhibitor, FRET): > 100000 nM

COc1ccc2c(c1)OCCCCCCCCCN(C[C@@H](O)[C@H](Cc1ccccc1)NC(=O)O[C@H]1CO[C@H]3OCC[C@H]31)S2(=O)=O
Ki (gag-pol protease; enzyme activity, inhibitor): < 0.7 nM

Oc1cc2c(cc1O)C(c1ccccc1)CNCC2 (racemic)
IC50 (Gag-Pol polyprotein, integrase (gag-pol, Human immunodeficiency virus type 1 group M subtype B, UniProt P04585); enzyme activity, inhibitor): > 25000 nM
